Test results from ChEMBL document CHEMBL4433207, “Novel Isoxazole Derivatives with Potent FXR Agonistic Activity Prevent Acetaminophen-Induced Liver Injury” (ACS Med Chem Lett, 2019).
Each block holds one compound with its values, some of them ahead of it. Calls of active or inactive are those of the source. The rule behind the calls is not given here.

Columns and labels:
[1] = target: T1, G-protein coupled bile acid receptor 1 (Homo sapiens) (UniProt Q8TDU6); assay: Agonist activity at human GPBAR1 expressed in HEK293T cells at 10 uM after 18 hrs by cAMP response element driven luciferase reporter gene assay; type: functional, cell-based
T1 sequence (whole entry): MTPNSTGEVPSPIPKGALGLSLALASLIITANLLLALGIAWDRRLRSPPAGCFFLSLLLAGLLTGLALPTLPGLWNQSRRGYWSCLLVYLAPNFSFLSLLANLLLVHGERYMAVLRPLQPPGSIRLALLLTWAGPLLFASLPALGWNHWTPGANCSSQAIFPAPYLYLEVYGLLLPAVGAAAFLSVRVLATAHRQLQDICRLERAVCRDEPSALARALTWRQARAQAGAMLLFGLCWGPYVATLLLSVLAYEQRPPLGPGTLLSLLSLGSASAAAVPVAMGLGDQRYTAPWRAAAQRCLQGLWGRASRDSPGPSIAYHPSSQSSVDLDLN

Mus musculus [2] = assay: Hepatoprotective activity against APAP-induced acute liver injury in C57BL/6N mouse assessed as upregulation of UGT2B1 mRNA levels at 30 mg/kg, po administered 45 mins after APAP challenge; type: functional, organism-based
How it was run: (§1)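 C57Bl6 mice given a single 500 mg/kg APAP dose, with test agent at 30 mg/kg; surviving mice sacrificed 24 h later, blood and liver collected. Endpoints: serum AST/ALT, liver H&E histology, hepatic Ugt1a1/Ugt2b1/Sult1a1 mRNA, hepatic GSH, SOD activity and MDA, and plasma APAP, APAP-glucuronide and APAP-sulfate by LC–MS/MS. Mean ± SEM, 5–8 animals per group.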

Mus musculus [3] = assay: Hepatoprotective activity against APAP-induced acute liver injury in C57BL/6N mouse assessed as reduction in plasma ALT levels at 30 mg/kg, po administered 45 mins after APAP challenge; type: functional, organism-based; how it was run: as §1
[4] = target: T2, Oxysterols receptor LXR-beta (Homo sapiens) (UniProt P55055); assay: Transactivation of Gal4-fused LXRbeta LBD (unknown origin) expressed in HepG2 cells at 10 uM after 18 hrs by dual-glo luciferase assay; type: cell-based
T2 sequence (whole entry): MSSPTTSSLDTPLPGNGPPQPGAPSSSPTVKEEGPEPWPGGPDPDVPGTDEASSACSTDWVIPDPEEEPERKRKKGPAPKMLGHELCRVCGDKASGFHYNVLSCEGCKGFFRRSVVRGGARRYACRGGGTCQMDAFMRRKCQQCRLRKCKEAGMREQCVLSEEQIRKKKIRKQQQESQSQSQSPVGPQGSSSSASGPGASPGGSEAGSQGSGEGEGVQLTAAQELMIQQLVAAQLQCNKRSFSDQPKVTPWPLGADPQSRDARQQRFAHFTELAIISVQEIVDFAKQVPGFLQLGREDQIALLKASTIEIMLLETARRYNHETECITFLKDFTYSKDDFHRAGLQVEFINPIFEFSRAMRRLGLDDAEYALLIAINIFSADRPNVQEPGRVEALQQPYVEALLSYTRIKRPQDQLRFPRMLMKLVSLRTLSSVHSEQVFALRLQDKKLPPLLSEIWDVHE

Mus musculus [5] = assay: In-vivo agonist activity at FXR in C57BL/6N N mouse assessed as upregulation of BSEP mRNA level at 10 mg/kg, po dosed daily via gavage for 3 days by RT-PCR analysis; type: functional, organism-based
How it was run: (§2)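 Mice dosed 10 mg/kg daily for 3 days, by gavage or i.p. Total liver RNA analysed by quantitative real-time PCR for SHP or BSEP mRNA, normalized to GAPDH mRNA; mean ± SEM of four mice per group.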

Mus musculus [6] = assay: Hepatoprotective activity against APAP-induced acute liver injury in C57BL/6N mouse assessed as increase in APAP metabolism by measuring increase in APAP-glucuronide level at 30 mg/kg, po administered 45 min after APAP challenge by LC-MS/MS analysis; type: functional, organism-based; how it was run: as §1
Mus musculus [7] = assay: In-vivo agonist activity at FXR in C57BL/6N N mouse assessed as upregulation of BSEP mRNA level at 10 mg/kg, ip dosed daily […] for 3 days by RT-PCR analysis; type: functional, organism-based; how it was run: as §2
Mus musculus [8] = assay: Hepatoprotective activity against APAP-induced acute liver injury in C57BL/6N mouse assessed as reduction in liver necrosis at 30 mg/kg, po administered 45 mins after APAP challenge by H and E staining based microscopic method; type: functional, organism-based; how it was run: as §1
[9] = target: T3, Peroxisome proliferator-activated receptor gamma (Homo sapiens) (UniProt P37231); assay: Transactivation of Gal4-fused PPARgamma LBD (unknown origin) expressed in HepG2 cells at 10 uM after 18 hrs by dual-glo luciferase assay; type: cell-based
T3 sequence (whole entry): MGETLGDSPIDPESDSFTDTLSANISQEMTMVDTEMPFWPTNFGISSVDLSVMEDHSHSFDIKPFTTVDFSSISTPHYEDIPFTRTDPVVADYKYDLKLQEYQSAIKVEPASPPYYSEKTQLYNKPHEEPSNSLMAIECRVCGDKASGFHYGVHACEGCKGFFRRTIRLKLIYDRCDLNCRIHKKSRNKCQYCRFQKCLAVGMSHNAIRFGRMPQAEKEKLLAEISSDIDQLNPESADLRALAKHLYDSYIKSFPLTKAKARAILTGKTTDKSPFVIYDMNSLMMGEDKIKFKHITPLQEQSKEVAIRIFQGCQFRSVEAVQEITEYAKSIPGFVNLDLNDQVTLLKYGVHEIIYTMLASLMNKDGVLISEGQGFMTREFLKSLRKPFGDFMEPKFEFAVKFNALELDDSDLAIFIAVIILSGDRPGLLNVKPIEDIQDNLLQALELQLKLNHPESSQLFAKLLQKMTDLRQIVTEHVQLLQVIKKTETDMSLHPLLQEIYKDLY

Mus musculus [10] = assay: In-vivo agonist activity at FXR in C57BL/6N N mouse assessed as upregulation of SHP mRNA level at 10 mg/kg, po dosed daily via gavage for 3 days by RT-PCR analysis; type: functional, organism-based; how it was run: as §2
Mus musculus [11] = assay: Hepatoprotective activity against APAP-induced acute liver injury in C57BL/6N mouse assessed as upregulation of SULT1A1 mRNA levels at 30 mg/kg, po administered 45 mins after APAP challenge; type: functional, organism-based; how it was run: as §1
[12] = target: T4, Oxysterols receptor LXR-alpha (Homo sapiens) (UniProt Q13133); assay: Transactivation of Gal4-fused LXRalpha LBD (unknown origin) expressed in HepG2 cells at 10 uM after 18 hrs by dual-glo luciferase assay; type: cell-based
T4 sequence (whole entry): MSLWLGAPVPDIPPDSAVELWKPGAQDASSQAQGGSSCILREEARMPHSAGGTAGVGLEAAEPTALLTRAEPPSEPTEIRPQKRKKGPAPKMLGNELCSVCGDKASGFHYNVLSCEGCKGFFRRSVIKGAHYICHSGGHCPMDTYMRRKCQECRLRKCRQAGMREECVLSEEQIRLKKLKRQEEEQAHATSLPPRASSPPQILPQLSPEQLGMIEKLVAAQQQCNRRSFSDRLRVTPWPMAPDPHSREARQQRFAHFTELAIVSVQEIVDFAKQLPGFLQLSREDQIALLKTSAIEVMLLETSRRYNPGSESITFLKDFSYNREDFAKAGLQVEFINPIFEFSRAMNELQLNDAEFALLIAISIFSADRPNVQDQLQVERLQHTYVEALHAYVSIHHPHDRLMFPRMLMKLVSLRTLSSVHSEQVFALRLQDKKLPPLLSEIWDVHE

Mus musculus [13] = assay: Hepatoprotective activity against APAP-induced acute liver injury in C57BL/6N mouse assessed as reduction in lipid peroxidation by measuring MDA levels at 30 mg/kg, po administered 45 mins after APAP challenge; type: functional, organism-based; how it was run: as §1
Mus musculus [14] = assay: Hepatoprotective activity against APAP-induced acute liver injury in C57BL/6N mouse assessed as APAP plasma concentration at 30 mg/kg, po administered 45 min after APAP challenge by LC-MS/MS analysis (reference value: 1000 nM); type: functional, organism-based; how it was run: as §1
Mus musculus [15] = assay: In-vivo agonist activity at FXR in C57BL/6N N mouse assessed as upregulation of SHP mRNA level at 10 mg/kg, ip dosed daily […] for 3 days by RT-PCR analysis; type: functional, organism-based; how it was run: as §2
Mus musculus [16] = assay: Hepatoprotective activity against APAP-induced acute liver injury in C57BL/6N mouse assessed as increase in GSH levels at 30 mg/kg, po administered 45 mins after APAP challenge; type: functional, organism-based; how it was run: as §1
Mus musculus [17] = assay: Hepatoprotective activity against APAP-induced acute liver injury in C57BL/6N mouse assessed as reduction in plasma AST levels at 30 mg/kg, po administered 45 mins after APAP challenge; type: functional, organism-based; how it was run: as §1
Mus musculus [18] = assay: Hepatoprotective activity against APAP-induced acute liver injury in C57BL/6N mouse assessed as increase in SOD levels at 30 mg/kg, po administered 45 mins after APAP challenge; type: functional, organism-based; how it was run: as §1
Mus musculus [19] = assay: Hepatoprotective activity against APAP-induced acute liver injury in C57BL/6N mouse assessed as upregulation of UGT1A1 mRNA levels at 30 mg/kg, po administered 45 mins after APAP challenge; type: functional, organism-based; how it was run: as §1
Mus musculus [20] = assay: Hepatoprotective activity against APAP-induced acute liver injury in C57BL/6N mouse assessed as increase in APAP metabolism by measuring increase in APAP-sulfate level at 30 mg/kg, po administered 45 min after APAP challenge by LC-MS/MS analysis; type: functional, organism-based; how it was run: as §1
[21] = Half life in rat liver microsomes at 1 uM up to 40 mins by LC-MS/MS method
[22] = Intrinsic clearance in rat liver microsomes at 1 uM up to 40 mins by LC-MS/MS method; details: read-out: CLH
[23] = Metabolic stability in rat liver microsomes assessed as compound remaining at 1 uM up to 40 mins by LC-MS/MS method relative to control
[24] = Aqueous solubility of compound in phosphate buffer at pH 7.4//MeOH after 24 hrs by LC-MS/MS method; type: physicochemical

- Activity [1]: inactive
SMILES: CC(C)c1onc(-c2c(Cl)cccc2Cl)c1COc1cccc(CO)c1

- Activity [1]: inactive
SMILES: CC(C)c1onc(-c2c(Cl)cccc2Cl)c1COc1cccc(C(=O)O)c1

- Activity [4]: inactive
- Activity [1]: inactive
- Activity [9]: inactive
- Activity [12]: inactive
SMILES: CC(C)c1onc(-c2c(Cl)cccc2Cl)c1COc1ccc(COc2ccc(C(=O)O)cc2)cc1
- Activity (Mus musculus [2]): Active
- Activity (Mus musculus [3]): Active
- Activity (Mus musculus [5]): Active
- Activity (Mus musculus [6]): Active
- Activity (Mus musculus [7]): Active
- Activity (Mus musculus [8]): Active
- Activity (Mus musculus [10]): Active
- Activity (Mus musculus [11]): Active
- Activity (Mus musculus [13]): Active
- Cp (Mus musculus [14]): 615 nM
- Activity (Mus musculus [15]): Active
- Activity (Mus musculus [16]): Active
- Activity (Mus musculus [17]): Active
- Activity (Mus musculus [18]): Active
- Activity (Mus musculus [19]): Active
- Activity (Mus musculus [20]): Active

- Activity [1]: inactive
SMILES: CC(C)c1onc(-c2c(Cl)cccc2Cl)c1COc1ccc(COc2cccc(CO)c2)cc1

- Activity [1]: inactive
SMILES: CC(C)c1onc(-c2c(Cl)cccc2Cl)c1COc1ccc(-c2cccc(C(=O)O)c2)cc1

- Activity [1]: inactive
SMILES: CC(C)c1onc(-c2c(Cl)cccc2Cl)c1COc1ccccc1

- Activity [1]: inactive
SMILES: CC(C)c1onc(-c2c(Cl)cccc2Cl)c1COc1ccc(COc2ccc(C#N)cc2)cc1

- Activity [1]: inactive
SMILES: COC(=O)c1cccc(OCc2c(-c3c(Cl)cccc3Cl)noc2C(C)C)c1

- Activity [1]: inactive
SMILES: CC(C)c1onc(-c2c(Cl)cccc2Cl)c1COc1ccc(C(=O)O)cc1

SMILES: CC[C@H]1[C@@H](O)[C@@H]2[C@H](CC[C@]3(C)[C@@H]([C@H](C)CCC(=O)O)CC[C@@H]23)[C@@]2(C)CC[C@@H](O)C[C@@H]12 [OBETICHOLIC ACID]
- half-life at 1 µM [21]: 21 min
- microsomal CLint at 1 µM [22]: 109 µL/min/mg
- remaining at 40 min, 1 µM [23]: 27%
- solubility at 24 h [24]: > 200 µM

- Activity [1]: inactive
SMILES: CC(C)c1onc(-c2c(Cl)cccc2Cl)c1COc1ccc(CO)cc1
